Results reported in ChEMBL document CHEMBL1124927, “Synthesis and structure-activity relationships of new 7-[3-(fluoromethyl)piperazinyl]- and -(fluorohomopiperazinyl)quinolone antibacterials” (1990).
In brackets after ≈: the same amount, converted by molar mass.

How the values were obtained:
Escherichia coli [1] = test: In vitro minimal inhibitory concentration against Escherichia coli ATCC 25922 (Ec(A)); format: functional
Summary of the method: (§1)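 Agar dilution: two-fold serial drug dilutions in Mueller–Hinton agar; plates inoculated with 1–5 × 10⁴ CFU via Steers multiple inocula replicator; incubated 18 h at 35 °C. MIC = lowest concentration preventing macroscopic growth.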

Pseudomonas aeruginosa = test: In vitro minimal inhibitory concentration against Pseudomonas aeruginosa 12-4-4 (Pa); format: functional; summary of the method: as §1
Enterococcus faecalis [2] = test: In vitro minimal inhibitory concentration Streptococcus faecalis VGH-84 (Sf(V)); format: functional; summary of the method: as §1
Enterococcus faecalis [3] = test: In vitro minimal inhibitory concentration against Streptococcus faecalis UCI-85 (Sf(U)); format: functional; summary of the method: as §1
Staphylococcus aureus [4] = test: Median effective dose against female mice infected with Staphylococcus aureus Smith after subcutaneous administration; format: functional; conditions: sc
Summary of the method: (§2)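 CD-1 female mice (20 ± 2 g) infected ip with 0.5 mL standardized bacterial suspension (E. coli #311 in trypticase–soy broth; S. aureus Smith in 5% hog gastric mucin). Dosed 0.5 h post-infection, oral or subcutaneous, 2-fold dose increments in 0.5 mL 0.2% aqueous agar; five mice per dose. 7-day survival pooled from three tests; ED50 by probit analysis, 95% confidence limits.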

Enterobacter cloacae [5] = test: (§3) In vitro minimal inhibitory concentration against Enterobacter cloacae VGH-84-39 (Et(c)); format: functional
Escherichia coli [6] = test: In vitro minimal inhibitory concentration against Escherichia coli #311 (Ec(B)); format: functional; summary of the method: as §1
Staphylococcus aureus [7] = test: Median effective dose against female mice infected with Staphylococcus aureus Smith after oral administration; format: functional; summary of the method: as §2
Staphylococcus aureus [8] = test: In vitro minimal inhibitory concentration against Staphylococcus aureus ATCC 29213 (Sa(B)); format: functional; summary of the method: as §1
Staphylococcus aureus [9] = test: In vitro minimal inhibitory concentration against Staphylococcus aureus Smith (MP) (Sa(A)); format: functional; summary of the method: as §1
Morganella morganii = test: In vitro minimal inhibitory concentration against Morganella morganii CMC-84-39 (Mn); format: functional; summary of the method: as §1
Escherichia coli [10] = test: Median effective dose against female mice infected with Escherichia coli #311 after subcutaneous administration; format: functional; conditions: sc; summary of the method: as §2
[11] = Ratio of ED50 value of (po/sc) was determined for Escherichia coli #311; format: functional
Summary of the method: (§4)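 Oral and subcutaneous ED50 values from ip-infected CD-1 female mice (treated 0.5 h post-infection, 2-fold doses in 0.2% aqueous agar, five mice/dose, 7-day survival, three pooled tests, probit analysis); ratio taken as po ED50 divided by sc ED50, as an index of absorption.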

Escherichia coli [12] = test: Median effective dose against female mice infected with Escherichia coli #311 after oral administration; format: functional; summary of the method: as §2
[13] = Ratio of ED50 value of (po/sc) was determined for Staphylococcus aureus Smith; format: functional; summary of the method: as §4
Escherichia coli [14] = test: animal or person; conditions: in Mus musculus, sc
Escherichia coli [15] = test: animal or person; conditions: in Mus musculus, po
Enterobacter cloacae [16] = test: as §3; format: functional; summary of the method: as §1; remark: listed apart in the source

Compound	MIC (Escherichia coli [1])	MIC (Pseudomonas aeruginosa)	MIC (Enterococcus faecalis [2])	MIC (Enterococcus faecalis [3])	MIC (Enterobacter cloacae [5])	MIC (Escherichia coli [6])	MIC (Staphylococcus aureus [8])	MIC (Staphylococcus aureus [9])	MIC (Morganella morganii)	MIC (Enterobacter cloacae [16])	ED50 (Staphylococcus aureus [4])	ED50 (Staphylococcus aureus [7])	ED50 (Escherichia coli [10])	Ratio [11]	ED50 (Escherichia coli [12])	Ratio [13]	ED50 (Escherichia coli [12]; Escherichia coli, po)	ED50 (Escherichia coli [14])	ED50 (Escherichia coli [15])
O=C(O)c1cn(C2CC2)c2cc(N3CCNCC3)c(F)cc2c1=O [CIPROFLOXACIN]	≤ 0.015 µg/mL	–	1 µg/mL (≈ 3.02 µM)	1 µg/mL (≈ 3.02 µM)	–	≤ 0.015 µg/mL	1 µg/mL (≈ 3.02 µM)	0.25 µg/mL (≈ 0.754 µM)	0.015 µg/mL (≈ 0.0453 µM)	–	0.69 mg/kg	3.8 mg/kg	–	–	–	–	–	0.07 mg/kg	0.49 mg/kg
O=C(O)c1cn(C2CC2)c2cc(N3CCNC(CF)C3)c(F)cc2c1=O (stereo not given)	0.06 µg/mL (≈ 0.165 µM)	2 µg/mL (≈ 5.5 µM)	1 µg/mL (≈ 2.75 µM)	2 µg/mL (≈ 5.5 µM)	0.12 µg/mL (≈ 0.33 µM)	0.03 µg/mL (≈ 0.0826 µM)	0.25 µg/mL (≈ 0.688 µM)	0.12 µg/mL (≈ 0.33 µM)	0.12 µg/mL (≈ 0.33 µM)	–	0.94 mg/kg	2.8 mg/kg	0.6 mg/kg	2	–	3	1.2 mg/kg	–	–
O=C(O)c1cn(C2CC2)c2cc(N3CCNCC(O)C3)c(F)cc2c1=O (stereo not given)	0.25 µg/mL (≈ 0.692 µM)	2 µg/mL (≈ 5.53 µM)	16 µg/mL (≈ 44.3 µM)	16 µg/mL (≈ 44.3 µM)	0.25 µg/mL (≈ 0.692 µM)	0.5 µg/mL (≈ 1.38 µM)	16 µg/mL (≈ 44.3 µM)	4 µg/mL (≈ 11.1 µM)	0.12 µg/mL (≈ 0.332 µM)	–	–	–	–	–	–	–	–	–	–
O=C(O)c1cn(C2CC2)c2cc(N3CCNCC(F)C3)c(F)cc2c1=O (stereo not given)	0.03 µg/mL (≈ 0.0826 µM)	2 µg/mL (≈ 5.5 µM)	4 µg/mL (≈ 11 µM)	4 µg/mL (≈ 11 µM)	0.06 µg/mL (≈ 0.165 µM)	0.03 µg/mL (≈ 0.0826 µM)	1 µg/mL (≈ 2.75 µM)	0.25 µg/mL (≈ 0.688 µM)	0.06 µg/mL (≈ 0.165 µM)	–	–	–	–	–	–	–	–	–	–
O=C(O)c1cn(-c2ccc(F)cc2)c2cc(N3CCNC(CF)C3)c(F)cc2c1=O (stereo not given)	0.25 µg/mL (≈ 0.599 µM)	8 µg/mL (≈ 19.2 µM)	4 µg/mL (≈ 9.58 µM)	4 µg/mL (≈ 9.58 µM)	–	0.25 µg/mL (≈ 0.599 µM)	0.5 µg/mL (≈ 1.2 µM)	0.25 µg/mL (≈ 0.599 µM)	1 µg/mL (≈ 2.4 µM)	0.25 µg/mL (≈ 0.599 µM)	–	–	–	–	–	–	–	–	–
O=C(O)c1cn(C2CC2)c2cc(N3CCCNCC3)c(F)cc2c1=O	0.03 µg/mL (≈ 0.0869 µM)	1 µg/mL (≈ 2.9 µM)	1 µg/mL (≈ 2.9 µM)	2 µg/mL (≈ 5.79 µM)	0.03 µg/mL (≈ 0.0869 µM)	0.03 µg/mL (≈ 0.0869 µM)	2 µg/mL (≈ 5.79 µM)	0.25 µg/mL (≈ 0.724 µM)	0.03 µg/mL (≈ 0.0869 µM)	–	–	–	–	–	–	–	–	–	–

More lines, main results first:

MIC (Escherichia coli [1])	MIC (Pseudomonas aeruginosa)	MIC (Enterococcus faecalis [2])	MIC (Enterococcus faecalis [3])	MIC (Enterobacter cloacae [5])	MIC (Escherichia coli [6])	MIC (Staphylococcus aureus [8])	MIC (Staphylococcus aureus [9])	MIC (Morganella morganii)	MIC (Enterobacter cloacae [16])	Compound	ED50 (Staphylococcus aureus [4])	ED50 (Staphylococcus aureus [7])	ED50 (Escherichia coli [10])	Ratio [11]	ED50 (Escherichia coli [12])	Ratio [13]	ED50 (Escherichia coli [12]; Escherichia coli, po)	ED50 (Escherichia coli [14])	ED50 (Escherichia coli [15])
0.12 µg/mL (≈ 0.342 µM)	32 µg/mL (≈ 91.1 µM)	2 µg/mL (≈ 5.69 µM)	4 µg/mL (≈ 11.4 µM)	0.12 µg/mL (≈ 0.342 µM)	≤ 0.12 µg/mL	0.25 µg/mL (≈ 0.712 µM)	≤ 0.12 µg/mL	0.12 µg/mL (≈ 0.342 µM)	–	CCn1cc(C(=O)O)c(=O)c2cc(F)c(N3CCNC(CF)C3)cc21 (stereo not given)	2.6 mg/kg	6 mg/kg	3 mg/kg	1	2.8 mg/kg	2.3	–	–	–
≤ 0.015 µg/mL	0.25 µg/mL (≈ 0.724 µM)	1 µg/mL (≈ 2.9 µM)	2 µg/mL (≈ 5.79 µM)	0.015 µg/mL (≈ 0.0434 µM)	≤ 0.015 µg/mL	0.5 µg/mL (≈ 1.45 µM)	0.12 µg/mL (≈ 0.347 µM)	0.03 µg/mL (≈ 0.0869 µM)	–	CC1CN(c2cc3c(cc2F)c(=O)c(C(=O)O)cn3C2CC2)CCN1 (stereo not given)	0.61 mg/kg	2.4 mg/kg	0.09 mg/kg	4.7	–	3.9	0.42 mg/kg	–	–
2 µg/mL	64 µg/mL	16 µg/mL	16 µg/mL	1 µg/mL	1 µg/mL	32 µg/mL	8 µg/mL	0.5 µg/mL	–	CCn1cc(C(=O)O)c(=O)c2cc(F)c(N3CCNC(CO)C3)cc21.Cl (stereo not given)	–	–	–	–	–	–	–	–	–
0.5 µg/mL (≈ 1.29 µM)	32 µg/mL (≈ 82.6 µM)	4 µg/mL (≈ 10.3 µM)	4 µg/mL (≈ 10.3 µM)	1 µg/mL (≈ 2.58 µM)	0.5 µg/mL (≈ 1.29 µM)	0.25 µg/mL (≈ 0.645 µM)	0.12 µg/mL (≈ 0.31 µM)	1 µg/mL (≈ 2.58 µM)	–	CCn1cc(C(=O)O)c(=O)c2cc(F)c(N3CCNC(C(F)F)C3)c(F)c21 (stereo not given)	–	–	–	–	–	–	–	–	–
